What is called half-life is the time in which the quantity being followed falls by half. A lower half-life goes with rapid decline. In general, microsomal CLint refers to a measure of how fast metabolising enzymes remove a compound, apart from limits set by blood flow. As usually defined, the IC50 is the concentration that gives 50% inhibition.

SMILES strings stand for the structures.

A short description of series [1]: rat liver microsomal metabolic stability. The note with it: for half-life / microsomal CLint: both, rat, rat liver microsomes; for microsomal CLint: app (rat liver microsomes). The series is classed as in vitro ADME. For orientation: Microsomes from liver hold many membrane-bound enzymes, among them those of drug oxidation.
For series [2], the target named is T1, fatty acid amide hydrolase (FAAH) (Homo sapiens, UniProt O00519).
T1 sequence (O00519 1-579): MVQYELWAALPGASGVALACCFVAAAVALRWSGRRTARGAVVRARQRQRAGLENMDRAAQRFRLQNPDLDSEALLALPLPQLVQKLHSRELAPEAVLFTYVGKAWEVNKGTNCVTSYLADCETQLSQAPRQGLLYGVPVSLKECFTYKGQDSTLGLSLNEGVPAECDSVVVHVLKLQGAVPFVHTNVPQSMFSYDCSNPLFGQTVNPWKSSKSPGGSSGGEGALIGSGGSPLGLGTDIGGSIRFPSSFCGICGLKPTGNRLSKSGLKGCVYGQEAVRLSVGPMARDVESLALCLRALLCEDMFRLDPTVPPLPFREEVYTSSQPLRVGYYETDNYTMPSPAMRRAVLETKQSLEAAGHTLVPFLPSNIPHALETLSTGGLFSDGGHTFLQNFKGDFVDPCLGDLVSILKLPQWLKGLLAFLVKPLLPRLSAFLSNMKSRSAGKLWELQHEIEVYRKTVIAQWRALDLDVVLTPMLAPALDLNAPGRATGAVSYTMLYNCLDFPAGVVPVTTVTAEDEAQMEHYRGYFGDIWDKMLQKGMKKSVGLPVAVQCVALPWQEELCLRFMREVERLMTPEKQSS
In words: FAAH inhibition assay, substrate OMP. The series is classed as biochemical. Summed up: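 FAAH activity was followed fluorimetrically (excitation 303 nm, emission 394 nm) at 37 °C using N-(6-methoxypyridin-3-yl)octanamide (OMP) at a final concentration of 50 μM. The reaction buffer was 0.1 M sodium phosphate, pH 8, containing 0.1 mg/mL BSA. Each experiment was run in triplicate, and values are given as average ± SD.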

The conditions of series [3]: cited from earlier work.
Series [4] has as its target T2, rat sEH enzyme (Rattus norvegicus, UniProt P80299).
T2 sequence (P80299 1-554): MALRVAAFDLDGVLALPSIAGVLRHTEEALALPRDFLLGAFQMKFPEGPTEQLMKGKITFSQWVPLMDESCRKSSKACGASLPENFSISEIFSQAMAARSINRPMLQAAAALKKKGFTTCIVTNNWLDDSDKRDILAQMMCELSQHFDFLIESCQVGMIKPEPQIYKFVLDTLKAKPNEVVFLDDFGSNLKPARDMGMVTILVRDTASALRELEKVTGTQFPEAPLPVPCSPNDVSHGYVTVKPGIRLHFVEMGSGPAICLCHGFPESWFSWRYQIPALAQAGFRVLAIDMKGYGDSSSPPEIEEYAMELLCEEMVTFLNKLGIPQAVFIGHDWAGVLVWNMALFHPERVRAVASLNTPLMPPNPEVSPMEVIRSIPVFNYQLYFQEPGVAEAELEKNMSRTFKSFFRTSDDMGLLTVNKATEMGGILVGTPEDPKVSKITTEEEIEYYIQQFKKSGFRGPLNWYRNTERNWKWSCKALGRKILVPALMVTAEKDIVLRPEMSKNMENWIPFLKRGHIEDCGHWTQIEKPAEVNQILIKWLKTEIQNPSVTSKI
In words: rat sEH inhibition assay. The format is biochemical.

A short description of series [5]: human liver microsomal metabolic stability. The settings on record: both, human liver microsomes. The series is classed as in vitro ADME.
Series [6] addresses T3, Human sEH (Homo sapiens, UniProt P34913).
T3 sequence (P34913 1-555): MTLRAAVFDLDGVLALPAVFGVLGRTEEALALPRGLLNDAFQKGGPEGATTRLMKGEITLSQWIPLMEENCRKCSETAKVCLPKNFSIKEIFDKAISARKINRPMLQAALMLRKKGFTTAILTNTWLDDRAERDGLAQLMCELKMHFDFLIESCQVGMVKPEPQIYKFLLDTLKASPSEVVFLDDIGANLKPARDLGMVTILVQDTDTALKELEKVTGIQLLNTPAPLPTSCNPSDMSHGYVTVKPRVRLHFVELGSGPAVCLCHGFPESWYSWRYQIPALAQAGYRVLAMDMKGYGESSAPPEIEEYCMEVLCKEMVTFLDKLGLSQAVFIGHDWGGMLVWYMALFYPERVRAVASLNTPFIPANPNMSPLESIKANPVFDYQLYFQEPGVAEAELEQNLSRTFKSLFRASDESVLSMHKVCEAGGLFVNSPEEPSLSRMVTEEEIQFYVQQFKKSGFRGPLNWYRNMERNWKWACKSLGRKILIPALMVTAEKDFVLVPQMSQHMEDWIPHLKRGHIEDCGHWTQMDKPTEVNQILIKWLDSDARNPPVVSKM
In words: human sEH inhibition assay, fluorescent substrate CMNPC. The series is classed as biochemical.

[7] abbreviates: apparent intrinsic clearance, CLint = k/P.

Turning to `Cc1ccc(S(=O)(=O)N2CCC(C(=O)Nc3ccc4cc(C(=O)O)ccc4c3)CC2)c(C)c1` [Compound 3, 6-(1-((2,4-dimethylphenyl)sulfonyl)piperidine-4-carboxamido)-2-naphthoic acid], the half-life in series [1] amounted to 0.433 h; in series [5], 3.1 h. The microsomal CLint was 53.3 µL/min/mg in series [1] (setting [7]) and 7.5 µL/min/mg in series [5]. Further, the IC50 was 23000 nM in series [2], 141 ± 20 nM in series [4] and 85 nM in series [6]. For the same molecule, the “CLint, app (human liver microsomes), previously published value in parenthesis” value in series [3] was 6.3 µL/min/mg.
Regarding `[2H]c1c([2H])c(S(=O)(=O)N2CCC(C(=O)Nc3ccc4cc(C(=O)O)ccc4c3)CC2)c(C([2H])([2H])[2H])c([2H])c1C([2H])([2H])[2H]` [Compound 3i, 6-(1-((2,4-bis(methyl-d3)phenyl-3,5,6-d3)sulfonyl)piperidine-4-carboxamido)-2-naphthoic acid], the “CLint, app (rat liver microsomes)” value in series [1] (setting [7]) is less than 23.1 µL/min/mg. The results for the half-life in series [1] and in series [5] were more than 1 h and more than 4 h, respectively. The microsomal CLint was approximately 20 µL/min/mg in series [1] (setting [7]) and less than 5.8 µL/min/mg in series [5]. Moreover, the figures for the IC50 in series [2] and in series [6] were 8800 nM and 106 nM, respectively.
